ChEMBL document CHEMBL2401705, “Discovery of triazines as potent, selective and orally active PDE4 inhibitors” (Bioorg Med Chem Lett, 2013)
Values after ≈ are worked out from the molar mass of the structure shown. Blank lines part the entries; values can stand above or below the compound they belong to.

Experiments:
[1] = Inhibition of cytochrome P450 (unknown origin); assay type: ADME; settings: human
[2] = target: Voltage-gated inwardly rectifying potassium channel KCNH2 (Homo sapiens, UniProt Q12809); assay: Inhibition of human ERG
Procedure, shortened: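 hERG was tested in a binding-format assay as percent inhibition at a single test concentration of 10 µM.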

[3] = Intrinsic clearance in rat liver microsomes; assay type: ADME, Microsome; settings: read-out: CLH
[4] = target: High affinity 3',5'-cyclic-AMP phosphodiesterase 7A (Homo sapiens, UniProt Q13946); assay: Inhibition of human full length PDE7A1 expressed in baculovirus infected sf21 cells
[5] = target: 3',5'-cyclic-AMP phosphodiesterase 4A (Homo sapiens, UniProt P27815); assay: Inhibition of human full length PDE4A4 expressed in baculovirus infected sf21 cells
Mustela putorius furo [6] = assay: Toxicity in po dosed ferret assessed as first emetic dose by measuring occurrence of vomiting episode after 6 hrs; assay type: organism-based; settings: in vivo
Procedure, shortened: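 Ferrets were given oral doses and watched for 6 h after administration for a vomiting episode; the first emetic dose was reported in mg/kg.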

serum albumin = serum albumin (Homo sapiens, UniProt P02768); assay: Binding affinity to human serum albumin; assay type: ADME; settings: read-out: PB (converted)
Mustela putorius furo [7] = assay: Inhibition of LPS-induced neutrophilia in ferret COPD model BAL-fluid at 0.1 mg/kg, po; assay type: functional
Procedure, shortened: (§1)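 Ferrets challenged by LPS inhalation, with compound given orally. Read-out is the change in neutrophil count in bronchoalveolar lavage fluid, expressed as percentage inhibition.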

Mustela putorius furo [8] = assay: Inhibition of LPS-induced neutrophilia in ferret COPD model BAL-fluid at 0.01 mg/kg, po; assay type: functional; procedure, shortened: as §1
PBMC = assay: Inhibition of TNFalpha production in human PBMC; assay type: functional, cell-based
Blood = assay: Inhibition of TNFalpha production in human whole blood; assay type: functional, tissue-based
Rattus norvegicus = assay: Inhibition of LPS-induced neutrophil accumulation in rat lung at 0.1 mg/kg, po; assay type: functional
[9] = Intrinsic clearance in human liver microsomes; assay type: ADME, Microsome; settings: read-out: CLH
hERG (KCNH2) = hERG (KCNH2) (Homo sapiens, UniProt Q12809); assay: Inhibition of human ERG at 10 uM
Procedure, shortened: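 hERG measured in a binding assay, reported as percent inhibition at 10 µM.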

[10] = Intrinsic clearance in dog liver microsomes; assay type: ADME, Canis lupus familiaris, Microsome; settings: read-out: CLH
[11] = Cmax in rat at 3 mg/kg, po; assay type: ADME, organism-based; parameters: dose 3 mg/kg, route oral; settings: in vivo
[12] = Volume of distribution in rat at 3 mg/kg; assay type: ADME, organism-based; parameters: dose 3 mg/kg; settings: in vivo
[13] = Half life in rat at 3 mg/kg, iv; assay type: ADME, organism-based; parameters: dose 3 mg/kg, route intravenous; settings: in vivo
[14] = Oral bioavailability in rat; assay type: ADME, organism-based; settings: in vivo
[15] = Clearance in rat at 3 mg/kg, iv; assay type: ADME, organism-based; parameters: dose 3 mg/kg, route intravenous; settings: in vivo
[16] = Inhibition of bovine retina PDE6; parameters: species or system Bos taurus
[17] = target: cAMP and cAMP-inhibited cGMP 3',5'-cyclic phosphodiesterase 10A (Homo sapiens, UniProt Q9Y233); assay: Inhibition of human recombinant PDE10A
[18] = target: Dual 3',5'-cyclic-AMP and -GMP phosphodiesterase 11A (Homo sapiens, UniProt Q9HCR9); assay: Inhibition of human recombinant PDE11A
[19] = target: High affinity cAMP-specific and IBMX-insensitive 3',5'-cyclic phosphodiesterase 8A (Homo sapiens, UniProt O60658); assay: Inhibition of human recombinant PDE8A
[20] = target: High affinity cGMP-specific 3',5'-cyclic phosphodiesterase 9A (Homo sapiens, UniProt O76083); assay: Inhibition of human recombinant PDE9A
[21] = target: cGMP-specific 3',5'-cyclic phosphodiesterase (Homo sapiens, UniProt O76074); assay: Inhibition of human recombinant PDE5A
[22] = target: cGMP-inhibited 3',5'-cyclic phosphodiesterase 3A (Homo sapiens, UniProt Q14432); assay: Inhibition of human recombinant PDE3A
[23] = target: cGMP-dependent 3',5'-cyclic phosphodiesterase (Homo sapiens, UniProt O00408); assay: Inhibition of human recombinant PDE2A
[24] = target: Dual specificity calcium/calmodulin-dependent 3',5'-cyclic nucleotide phosphodiesterase 1B (Homo sapiens, UniProt Q01064); assay: Inhibition of human recombinant PDE1B
[25] = target: 3',5'-cyclic-AMP phosphodiesterase 4B (Homo sapiens, UniProt Q07343); assay: Inhibition of full length PDE4B1 (unknown origin)
[26] = target: 3',5'-cyclic-AMP phosphodiesterase 4D (Rattus norvegicus, UniProt P14270); assay: Inhibition of rat PDE4D3
[27] = Inhibition of CYP3A4D (unknown origin); assay type: ADME, Homo sapiens
[28] = Inhibition of CYP3A4Q (unknown origin); assay type: ADME, Homo sapiens
Cytochrome P450 2D6 = Cytochrome P450 2D6 (Homo sapiens, UniProt P10635); assay: Inhibition of CYP2D6 (unknown origin); assay type: ADME
[29] = Inhibition of CYP3A4B (unknown origin); assay type: ADME, Homo sapiens
Cytochrome P450 2A6 = Cytochrome P450 2A6 (Homo sapiens, UniProt P11509); assay: Inhibition of CYP2A6 (unknown origin); assay type: ADME
Cytochrome P450 2C9 = Cytochrome P450 2C9 (Homo sapiens, UniProt P11712); assay: Inhibition of CYP2C9 (unknown origin); assay type: ADME
Cytochrome P450 2C19 = Cytochrome P450 2C19 (Homo sapiens, UniProt P33261); assay: Inhibition of CYP2C19 (unknown origin); assay type: ADME
Cytochrome P450 1A1 = Cytochrome P450 1A1 (Homo sapiens, UniProt P04798); assay: Inhibition of CYP1A1 (unknown origin); assay type: ADME
Cytochrome P450 1A2 = Cytochrome P450 1A2 (Homo sapiens, UniProt P05177); assay: Inhibition of CYP1A2 (unknown origin); assay type: ADME
[30] = Aqueous solubility of the compound at pH 7.4; settings: buffer
Mustela putorius furo [31] = assay: Toxicity in iv dosed ferret assessed as first emetic dose by measuring occurrence of vomiting episode after 6 hrs; assay type: organism-based; settings: in vivo
Homo sapiens = species: Homo sapiens; assay: Selectivity ratio of IC50 for human full length PDE7A1 to IC50 for human full length PDE4A4
Phosphodiesterase 4 = Phosphodiesterase 4 (Homo sapiens, UniProt P27815+Q08499+Q07343+Q08493); assay: Inhibition of PDE4 (unknown origin); assay type: protein assay

Chain of High affinity 3',5'-cyclic-AMP phosphodiesterase 7A (Q13946 whole entry): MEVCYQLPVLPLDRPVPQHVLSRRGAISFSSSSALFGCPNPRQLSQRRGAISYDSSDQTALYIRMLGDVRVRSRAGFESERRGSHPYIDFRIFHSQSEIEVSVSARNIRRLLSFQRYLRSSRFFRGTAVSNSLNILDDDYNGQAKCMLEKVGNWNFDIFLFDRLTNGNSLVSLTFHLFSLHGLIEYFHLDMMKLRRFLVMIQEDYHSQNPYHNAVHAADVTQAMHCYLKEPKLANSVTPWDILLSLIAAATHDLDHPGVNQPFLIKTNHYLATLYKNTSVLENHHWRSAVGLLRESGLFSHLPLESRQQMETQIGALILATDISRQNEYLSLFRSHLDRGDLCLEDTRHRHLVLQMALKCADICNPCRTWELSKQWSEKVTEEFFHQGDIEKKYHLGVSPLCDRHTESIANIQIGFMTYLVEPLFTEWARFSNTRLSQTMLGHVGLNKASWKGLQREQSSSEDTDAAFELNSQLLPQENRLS
Chain of 3',5'-cyclic-AMP phosphodiesterase 4A (P27815 whole entry): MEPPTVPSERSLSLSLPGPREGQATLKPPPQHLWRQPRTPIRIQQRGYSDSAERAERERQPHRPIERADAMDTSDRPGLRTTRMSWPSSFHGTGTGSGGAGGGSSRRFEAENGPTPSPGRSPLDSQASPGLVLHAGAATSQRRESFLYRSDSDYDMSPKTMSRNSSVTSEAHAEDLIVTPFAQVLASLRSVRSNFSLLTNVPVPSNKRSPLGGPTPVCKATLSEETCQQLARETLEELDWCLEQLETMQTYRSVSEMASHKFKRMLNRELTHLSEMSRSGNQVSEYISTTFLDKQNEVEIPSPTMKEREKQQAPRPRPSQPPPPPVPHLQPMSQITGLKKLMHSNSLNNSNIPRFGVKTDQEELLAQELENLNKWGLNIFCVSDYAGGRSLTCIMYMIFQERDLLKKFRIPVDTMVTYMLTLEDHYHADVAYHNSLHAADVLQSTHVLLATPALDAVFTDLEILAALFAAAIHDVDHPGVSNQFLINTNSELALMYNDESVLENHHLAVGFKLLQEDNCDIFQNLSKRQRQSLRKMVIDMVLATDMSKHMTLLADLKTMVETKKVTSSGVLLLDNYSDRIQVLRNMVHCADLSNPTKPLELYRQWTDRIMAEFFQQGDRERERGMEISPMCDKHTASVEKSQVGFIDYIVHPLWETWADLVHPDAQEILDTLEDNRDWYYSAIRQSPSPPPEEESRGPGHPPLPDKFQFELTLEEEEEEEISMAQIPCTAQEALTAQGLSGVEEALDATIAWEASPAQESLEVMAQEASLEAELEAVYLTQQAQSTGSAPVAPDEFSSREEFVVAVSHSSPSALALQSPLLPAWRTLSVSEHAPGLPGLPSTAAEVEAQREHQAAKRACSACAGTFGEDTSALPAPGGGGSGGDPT
Chain of serum albumin (P02768 whole entry): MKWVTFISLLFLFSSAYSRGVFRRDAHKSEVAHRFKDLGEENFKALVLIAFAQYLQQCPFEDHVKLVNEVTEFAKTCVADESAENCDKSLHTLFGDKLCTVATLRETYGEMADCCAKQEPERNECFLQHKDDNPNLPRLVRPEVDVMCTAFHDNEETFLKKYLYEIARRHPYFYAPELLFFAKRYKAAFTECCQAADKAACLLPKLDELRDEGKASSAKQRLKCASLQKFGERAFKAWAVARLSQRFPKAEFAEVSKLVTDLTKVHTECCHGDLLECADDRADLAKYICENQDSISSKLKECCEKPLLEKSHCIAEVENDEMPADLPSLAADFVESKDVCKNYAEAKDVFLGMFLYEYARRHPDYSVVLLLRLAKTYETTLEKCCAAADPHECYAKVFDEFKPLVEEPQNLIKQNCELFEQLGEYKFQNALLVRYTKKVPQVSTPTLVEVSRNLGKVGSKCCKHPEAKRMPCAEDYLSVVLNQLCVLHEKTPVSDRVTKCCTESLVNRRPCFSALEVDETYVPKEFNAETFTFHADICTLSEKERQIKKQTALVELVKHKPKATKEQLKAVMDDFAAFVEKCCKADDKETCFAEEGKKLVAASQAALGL
Chain of Voltage-gated inwardly rectifying potassium channel KCNH2 (Q12809 whole entry): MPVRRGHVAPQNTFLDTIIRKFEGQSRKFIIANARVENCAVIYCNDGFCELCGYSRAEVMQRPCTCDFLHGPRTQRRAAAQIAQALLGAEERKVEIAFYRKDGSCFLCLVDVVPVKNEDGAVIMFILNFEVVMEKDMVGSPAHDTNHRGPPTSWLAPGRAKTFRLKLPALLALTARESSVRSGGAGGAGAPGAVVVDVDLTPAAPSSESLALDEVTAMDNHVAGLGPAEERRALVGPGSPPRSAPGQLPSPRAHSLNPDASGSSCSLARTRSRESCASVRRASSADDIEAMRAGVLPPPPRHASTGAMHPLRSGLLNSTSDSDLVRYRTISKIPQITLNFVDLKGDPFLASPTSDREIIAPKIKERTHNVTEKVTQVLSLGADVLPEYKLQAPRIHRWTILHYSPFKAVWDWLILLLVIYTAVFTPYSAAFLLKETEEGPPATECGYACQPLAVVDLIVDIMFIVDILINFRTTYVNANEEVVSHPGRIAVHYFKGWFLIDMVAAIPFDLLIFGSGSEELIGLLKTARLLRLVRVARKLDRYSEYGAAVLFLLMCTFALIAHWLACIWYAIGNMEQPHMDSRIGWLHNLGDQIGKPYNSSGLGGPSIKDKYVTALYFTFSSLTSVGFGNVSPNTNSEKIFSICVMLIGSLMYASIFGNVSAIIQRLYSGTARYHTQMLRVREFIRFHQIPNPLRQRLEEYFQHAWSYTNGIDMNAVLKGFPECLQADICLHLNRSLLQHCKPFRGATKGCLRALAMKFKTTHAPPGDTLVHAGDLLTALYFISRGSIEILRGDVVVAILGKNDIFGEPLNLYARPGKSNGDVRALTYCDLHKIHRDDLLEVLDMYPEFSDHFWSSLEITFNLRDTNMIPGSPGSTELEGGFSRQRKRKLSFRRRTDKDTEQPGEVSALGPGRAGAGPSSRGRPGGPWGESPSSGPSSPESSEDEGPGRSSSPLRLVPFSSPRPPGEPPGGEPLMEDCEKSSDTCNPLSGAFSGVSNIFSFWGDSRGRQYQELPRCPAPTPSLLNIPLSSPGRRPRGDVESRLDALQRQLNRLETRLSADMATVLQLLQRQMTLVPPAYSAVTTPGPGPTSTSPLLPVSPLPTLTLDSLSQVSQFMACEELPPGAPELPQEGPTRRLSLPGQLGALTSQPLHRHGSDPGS
Chain of cGMP-inhibited 3',5'-cyclic phosphodiesterase 3A (Q14432 whole entry): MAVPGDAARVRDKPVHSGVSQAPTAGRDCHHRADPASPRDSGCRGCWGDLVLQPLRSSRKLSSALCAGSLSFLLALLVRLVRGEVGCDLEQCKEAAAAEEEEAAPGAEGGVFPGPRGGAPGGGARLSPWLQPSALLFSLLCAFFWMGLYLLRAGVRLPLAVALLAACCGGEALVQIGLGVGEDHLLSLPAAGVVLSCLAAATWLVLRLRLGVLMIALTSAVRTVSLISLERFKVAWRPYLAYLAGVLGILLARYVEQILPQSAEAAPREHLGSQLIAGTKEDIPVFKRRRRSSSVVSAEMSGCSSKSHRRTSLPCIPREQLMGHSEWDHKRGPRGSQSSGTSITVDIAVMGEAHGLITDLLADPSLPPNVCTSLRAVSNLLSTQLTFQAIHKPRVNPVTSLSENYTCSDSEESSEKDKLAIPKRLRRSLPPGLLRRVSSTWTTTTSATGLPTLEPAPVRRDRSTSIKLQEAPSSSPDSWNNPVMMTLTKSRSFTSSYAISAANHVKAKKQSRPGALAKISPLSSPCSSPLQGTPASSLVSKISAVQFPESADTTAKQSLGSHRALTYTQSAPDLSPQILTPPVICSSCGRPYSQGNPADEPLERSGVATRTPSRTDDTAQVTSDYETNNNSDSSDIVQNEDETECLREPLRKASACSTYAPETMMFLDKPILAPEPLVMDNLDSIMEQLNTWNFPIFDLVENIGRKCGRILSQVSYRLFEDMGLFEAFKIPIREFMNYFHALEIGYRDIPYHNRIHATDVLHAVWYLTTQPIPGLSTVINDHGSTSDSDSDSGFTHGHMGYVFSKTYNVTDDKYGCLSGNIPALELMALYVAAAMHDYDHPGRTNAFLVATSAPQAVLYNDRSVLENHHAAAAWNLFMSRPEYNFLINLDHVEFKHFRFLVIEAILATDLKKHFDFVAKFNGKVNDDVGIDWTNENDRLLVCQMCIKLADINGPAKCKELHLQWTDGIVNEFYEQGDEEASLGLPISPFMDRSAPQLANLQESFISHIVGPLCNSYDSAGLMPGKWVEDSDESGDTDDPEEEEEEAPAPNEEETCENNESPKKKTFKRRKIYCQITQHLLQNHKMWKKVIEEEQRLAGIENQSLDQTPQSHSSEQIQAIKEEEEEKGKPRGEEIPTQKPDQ
Chain of Dual specificity calcium/calmodulin-dependent 3',5'-cyclic nucleotide phosphodiesterase 1B (Q01064 whole entry): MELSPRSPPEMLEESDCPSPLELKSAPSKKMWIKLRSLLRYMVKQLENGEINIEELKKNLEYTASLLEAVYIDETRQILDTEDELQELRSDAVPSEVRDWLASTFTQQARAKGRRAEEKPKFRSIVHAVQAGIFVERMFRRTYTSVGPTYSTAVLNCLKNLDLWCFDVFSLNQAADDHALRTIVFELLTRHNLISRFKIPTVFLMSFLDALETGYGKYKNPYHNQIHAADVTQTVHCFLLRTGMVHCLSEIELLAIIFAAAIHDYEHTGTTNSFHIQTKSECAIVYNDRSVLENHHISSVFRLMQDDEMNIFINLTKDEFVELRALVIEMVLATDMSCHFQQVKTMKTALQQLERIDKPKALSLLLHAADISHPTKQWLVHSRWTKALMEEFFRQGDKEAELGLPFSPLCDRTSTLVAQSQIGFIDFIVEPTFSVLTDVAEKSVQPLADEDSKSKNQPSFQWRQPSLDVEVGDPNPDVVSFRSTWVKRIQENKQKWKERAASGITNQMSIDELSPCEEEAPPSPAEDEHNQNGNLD

Structure (SMILES): CNc1nc(NC2(C#N)CCCCC2)nc(-n2ccnc2)n1
inhibition (INH) [1]: Not Active
inhibition (INH) [2]: Not Active
CLint scaled [3]: 52 mL/min/kg
IC50 [4]: 1050 nM
IC50 [5]: 6.6 nM

Structure (SMILES): CCC(C#N)(CC)Nc1nc(NC)nc(-n2cncn2)n1
Activity (Mustela putorius furo [6]): 3 mg/kg
fraction unbound (serum albumin): 0.49
inhibition in vivo at 0.1 mg/kg (Mustela putorius furo [7]): 66%
inhibition in vivo at 0.01 mg/kg (Mustela putorius furo [8]): 33%
IC50 (PBMC): 22 nM
IC50 (Blood): 55 nM
inhibition in vivo at 0.1 mg/kg (Rattus norvegicus): 41%
CLint scaled [9]: < 1 mL/min/kg
inhibition at 10 µM (hERG (KCNH2)): 6%
CLint scaled [10]: < 1 mL/min/kg
Cmax [11]: 669 ng/mL
Vd [12]: 0.5 L/kg
half-life [13]: 1.7 h
bioavailability [14]: 41%
clearance [15]: 3.3 mL/min/kg
IC50 [16]: > 1000 nM
IC50 [17]: > 1000 nM
IC50 [18]: > 1000 nM
IC50 [19]: > 1000 nM
IC50 [20]: > 1000 nM
IC50 [21]: > 1000 nM
IC50 [22]: > 1000 nM
IC50 [23]: > 1000 nM
IC50 [24]: > 1000 nM
IC50 [25]: 0.87 nM
IC50 [26]: 1.18 nM
IC50 [27]: > 10000 nM
IC50 [28]: > 10000 nM
IC50 (Cytochrome P450 2D6): > 10000 nM
IC50 [29]: > 10000 nM
IC50 (Cytochrome P450 2A6): > 10000 nM
IC50 (Cytochrome P450 2C9): > 10000 nM
IC50 (Cytochrome P450 2C19): > 10000 nM
IC50 (Cytochrome P450 1A1): > 10000 nM
IC50 (Cytochrome P450 1A2): > 10000 nM
solubility [30]: 165 µg/mL (≈ 574 µM)
CLint scaled [3]: 26 mL/min/kg
IC50 [5]: 0.81 nM

Structure (SMILES): CNc1nc(NC2(C#N)CCCCC2)nc(-n2cccn2)n1
CLint scaled [3]: 103 mL/min/kg
IC50 [4]: > 5000 nM
IC50 [5]: 3.6 nM

Structure (SMILES): CNc1nc(NC2(C#N)CCCCC2)nc(-n2cnc(C#N)n2)n1
CLint scaled [3]: 210 mL/min/kg
IC50 [4]: > 5000 nM
IC50 [5]: 4.9 nM

Structure (SMILES): CNc1nc(NC2(C#N)CCCCC2)nc(OC)n1
CLint scaled [3]: 196 mL/min/kg
IC50 [4]: 521 nM
IC50 [5]: 19 nM

Structure (SMILES): CNc1nc(NC2(C#N)CCCCC2)nc(N2CCCC2)n1
CLint scaled [3]: > 276 mL/min/kg
IC50 [4]: > 5000 nM
IC50 [5]: 38 nM

Structure (SMILES): CNc1nc(NC2(C#N)CCCCC2)nc(-n2cncn2)n1
solubility [30]: 11 µg/mL (≈ 36.7 µM)
inhibition (INH) [1]: Not Active
Ratio IC50 (Homo sapiens): > 1000
inhibition (INH) [2]: Not Active
CLint scaled [3]: 52 mL/min/kg
IC50 [4]: > 5000 nM
IC50 [5]: 1.7 nM

Structure (SMILES): CNc1nc(Nc2ccccc2)nc(NC2(C#N)CCCCC2)n1
IC50 [4]: > 5000 nM
IC50 [5]: 56 nM

Structure (SMILES): CNc1nc(NC2(C#N)CCCCC2)nc(C2CC2)n1
CLint scaled [3]: 276 mL/min/kg
IC50 [4]: 539 nM
IC50 [5]: 19 nM

Structure (SMILES): CNc1nc(NC2(C#N)CCCCC2)nc(-n2cnc3ccccc32)n1
IC50 [4]: > 1000 nM
IC50 [5]: 12 nM

Structure (SMILES): CNc1nc(NC2(C#N)CCCCC2)nc(N(C)C)n1
CLint scaled [3]: 276 mL/min/kg
IC50 [4]: > 5000 nM
IC50 [5]: 18 nM

Structure (SMILES): CNc1nc(C#N)nc(NC2(C#N)CCCCC2)n1
CLint scaled [3]: 122 mL/min/kg
IC50 [4]: > 1000 nM
IC50 [5]: 38 nM

Second part, led by results:

IC50 [5]: 156 nM
Structure (SMILES): CCC(C)(CC)Nc1nc(Cl)nc(NC)n1

CLint scaled [3]: 37 mL/min/kg
IC50 [5]: 1.6 nM
Structure (SMILES): CNc1nc(NC2(C#N)CCC(C)CC2)nc(-n2cncn2)n1 (mixture of isomers)

IC50 [5]: 165 nM
Structure (SMILES): CONc1nc(Cl)nc(NC2(C#N)CCCCC2)n1

IC50 [5]: 60 nM
Structure (SMILES): CCCC(C#N)(CCC)Nc1nc(Cl)nc(NC)n1

IC50 [5]: 104 nM
Structure (SMILES): CNc1nc(Cl)nc(NC2CCCCC2)n1

fraction unbound (serum albumin): 0.42
solubility [30]: 171 µg/mL (≈ 621 µM)
Structure (SMILES): COc1ccc(C2CNC(=O)C2)cc1OC1CCCC1 (racemic) [ROLIPRAM]
Activity (Mustela putorius furo [31]): 0.3 mg/kg

IC50 [5]: 149 nM
Structure (SMILES): C#CC1(Nc2nc(Cl)nc(NC)n2)CCCCC1

IC50 [5]: 668 nM
Structure (SMILES): CN(C)c1nc(Cl)nc(NC2(C#N)CCCCC2)n1

IC50 (Phosphodiesterase 4): 140 nM
Structure (SMILES): O=S1(=O)CCN(c2nc(NC3CC3)nc(C3CC3)n2)C1

IC50 [5]: 563 nM
Structure (SMILES): CN(c1nc(N)nc(Cl)n1)C1(C#N)CCCCC1

solubility [30]: 9 µg/mL (≈ 28.7 µM)
CLint scaled [3]: 276 mL/min/kg
IC50 [5]: 0.42 nM
Structure (SMILES): CNc1nc(NC2(C#N)CCCCCC2)nc(-n2cncn2)n1

solubility [30]: 50 µg/mL (≈ 183 µM)
CLint scaled [3]: 32 mL/min/kg
IC50 [5]: 2.4 nM
Structure (SMILES): CCC(C)(C#N)Nc1nc(NC)nc(-n2cncn2)n1 (racemic)
